Test results reported in ChEMBL document CHEMBL1123415, “Benzo[a]carbazole derivatives. Synthesis, estrogen receptor binding affinities, and mammary tumor inhibiting activity” (1986).
Where “and” joins values, the source holds several entries; their conditions need not be identical. Equal values may be shown once. One block for each molecule: values may come before it.

What was measured:
[1] = molecular target: T1, Estrogen receptor (Mus musculus) (UniProt O08537+P19785); conditions: Uterus
[2] = molecular target: T1, Estrogen receptor (Mus musculus); conditions: Uterus; remark: listed apart in the source
[3] = molecular target: T1, Estrogen receptor (Mus musculus); conditions: Uterus; remark: listed apart in the source
[4] = molecular target: T1, Estrogen receptor (Mus musculus); conditions: Uterus; remark: listed apart in the source
[5] = molecular target: Estrogen receptor (Bos taurus) (UniProt Q9XSB5+P49884); assay: Evaluated for relative binding affinity (RBA) for calf uterine estrogen receptor; type: protein assay
Procedure, shortened: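 Calf uterine cytosol (105000g supernatant; final protein 3 mg/mL) in Tris-EDTA-azide buffer pH 7.5. Incubated with 5 nM [³H]estradiol and competitor (10⁻⁹–10⁻⁴ M) for 18 h at 4 °C. Free ligand removed with dextran-coated charcoal, bound counted by scintillation. Nonspecific binding measured with 5 μM estradiol. RBA = estradiol/competitor molar ratio at 50% displacement ×100.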

[6] = tested on: MCF7; assay: Inhibition of [3H]thymidine incorporation into hormone sensitive MCF-7 human breast cancer cells at 10e-5 M; type: functional
Procedure, shortened: (§1)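 MCF-7 cells kept two weeks in medium with 5% charcoal-treated calf serum, 37 °C, 5% CO₂. About 2×10⁴ cells per well; compound added next day in 0.1% ethanol, ethanol-only controls, medium changed on day 4. Cells counted on day 7 by Coulter counter; [³H]thymidine 1 μCi/well for 2 h. Mean of six dishes.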

[7] = tested on: MCF7; assay: Inhibition of [3H]thymidine incorporation into hormone sensitive MCF-7 human breast cancer cells at 10e-6 M; type: functional
Procedure, shortened: as §1

[8] = tested on: MCF7; assay: Percentage cell number change as treated/control in hormone sensitive MCF-7 cell proliferation assay at 10e-6 M or 10e-5 M; type: functional, Homo sapiens
Procedure, shortened: as §1

[9] = tested on: MCF7; assay: Percentage [3H]thymidine incorporation treated/control in hormone sensitive MCF-7 cell proliferation assay at 10e-5 M or 10e-6 M; type: functional, Homo sapiens
Procedure, shortened: as §1

[10] = species on record: Rattus norvegicus; assay: (§2) Change in DMBA-induced mammary tumor area in rats after 28 day therapy at 3 mg dose (experiment-1); type: functional
Procedure, shortened: (§3)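 Female Sprague–Dawley rats given a single 20 mg DMBA dose by gavage in 1 mL olive oil at 50 days old. Randomized once tumor area per animal exceeded 140 mm². Compound given sc in olive oil (1 mL/kg), dose per kg, once daily Monday–Thursday, double dose Friday. Tumor area from caliper measurement of two perpendicular axes, twice weekly. Significance by Wilcoxon–Mann–Whitney U test.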

[11] = species on record: Rattus norvegicus; assay: Complete remission of DMBA-induced mammary tumors in rats at 3 mg dose; type: functional
Procedure, shortened: as §3

[12] = species on record: Rattus norvegicus; assay: Partial remission of DMBA-induced mammary tumors in rats at 3 mg dose; type: functional
Procedure, shortened: as §3

[13] = species on record: Rattus norvegicus; assay: Percentage progressive DMBA-induced mammary tumors in rats at 3 mg dose (experiment-1); type: functional
Procedure, shortened: as §3

[14] = species on record: Rattus norvegicus; assay: Percentage static unchanged DMBA-induced mammary tumors in rats at 3 mg dose (experiment-1); type: functional
Procedure, shortened: as §3

[15] = species on record: Rattus norvegicus; assay: Final tumor number in DMBA-induced tumor bearing rats at 3 mg dose (experiment-1); type: functional
Procedure, shortened: as §3

[16] = species on record: Rattus norvegicus; assay: Initial tumor number in DMBA-induced tumor bearing rats at 3 mg dose (experiment-1); type: functional
Procedure, shortened: as §3

[17] = species on record: Rattus norvegicus; assay: as §2; type: functional; remark: listed apart in the source
Procedure, shortened: as §3

[18] = tested on: MCF7; assay: Reduction of cell number of hormone sensitive MCF-7 human breast cancer cells at 10e-5 M
[19] = tested on: MCF7; assay: Reduction of cell number of hormone sensitive MCF-7 human breast cancer cells at 10e-6 M
[20] = molecular target: T1, Estrogen receptor (Mus musculus); assay: Uterotrophic activity in mice as uterus dry weight (mg)/body weight (g) *100 at 0.2 ug; type: functional, tissue-based
Procedure, shortened: (§4)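 Immature 19-day-old female NMRI mice, 10 per group. Compound in olive oil injected sc on 3 consecutive days, dose per animal; vehicle-only controls, estrone as reference. Killed 24 h after last injection. Uteri fixed in Bouin solution, dried at 100 °C for 24 h. Value = uterine dry weight (mg)/body weight (g) ×100, mean of 10 animals ± SD.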

[21] = molecular target: T1, Estrogen receptor (Mus musculus); assay: Uterotrophic activity in mice as uterus dry weight (mg)/body weight (g) *100 at 1 ug; type: functional, tissue-based
Procedure, shortened: as §4

[22] = molecular target: T1, Estrogen receptor (Mus musculus); assay: Uterotrophic activity in mice as uterus dry weight (mg)/body weight (g) *100 at 25 ug; type: functional, tissue-based
Procedure, shortened: as §4

[23] = molecular target: T1, Estrogen receptor (Mus musculus); assay: Uterotrophic activity in mice as uterus dry weight (mg)/body weight (g) *100 at 5 ug; type: functional, tissue-based
Procedure, shortened: as §4

[24] = molecular target: T1, Estrogen receptor (Mus musculus); assay: Uterotrophic activity in mice as uterus dry weight (mg)/body weight (g) *100 at 125 ug; type: functional, tissue-based
Procedure, shortened: as §4

T1 sequence (O08537 whole entry, looked up): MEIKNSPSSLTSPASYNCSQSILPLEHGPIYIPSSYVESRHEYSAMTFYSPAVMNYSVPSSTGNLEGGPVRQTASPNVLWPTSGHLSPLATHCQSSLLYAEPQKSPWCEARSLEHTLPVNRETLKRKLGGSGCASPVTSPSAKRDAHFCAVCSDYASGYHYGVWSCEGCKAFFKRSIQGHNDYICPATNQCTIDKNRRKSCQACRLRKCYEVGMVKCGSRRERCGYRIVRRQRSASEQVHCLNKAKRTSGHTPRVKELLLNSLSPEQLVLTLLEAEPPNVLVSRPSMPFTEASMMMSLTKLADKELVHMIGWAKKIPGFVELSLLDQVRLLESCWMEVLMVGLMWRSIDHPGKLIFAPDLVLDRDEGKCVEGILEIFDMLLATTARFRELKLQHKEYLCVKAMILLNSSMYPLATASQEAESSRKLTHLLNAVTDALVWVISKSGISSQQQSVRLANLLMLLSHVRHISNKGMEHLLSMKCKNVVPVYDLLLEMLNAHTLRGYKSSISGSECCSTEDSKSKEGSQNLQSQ
T1 sequence (P19785 whole entry, looked up): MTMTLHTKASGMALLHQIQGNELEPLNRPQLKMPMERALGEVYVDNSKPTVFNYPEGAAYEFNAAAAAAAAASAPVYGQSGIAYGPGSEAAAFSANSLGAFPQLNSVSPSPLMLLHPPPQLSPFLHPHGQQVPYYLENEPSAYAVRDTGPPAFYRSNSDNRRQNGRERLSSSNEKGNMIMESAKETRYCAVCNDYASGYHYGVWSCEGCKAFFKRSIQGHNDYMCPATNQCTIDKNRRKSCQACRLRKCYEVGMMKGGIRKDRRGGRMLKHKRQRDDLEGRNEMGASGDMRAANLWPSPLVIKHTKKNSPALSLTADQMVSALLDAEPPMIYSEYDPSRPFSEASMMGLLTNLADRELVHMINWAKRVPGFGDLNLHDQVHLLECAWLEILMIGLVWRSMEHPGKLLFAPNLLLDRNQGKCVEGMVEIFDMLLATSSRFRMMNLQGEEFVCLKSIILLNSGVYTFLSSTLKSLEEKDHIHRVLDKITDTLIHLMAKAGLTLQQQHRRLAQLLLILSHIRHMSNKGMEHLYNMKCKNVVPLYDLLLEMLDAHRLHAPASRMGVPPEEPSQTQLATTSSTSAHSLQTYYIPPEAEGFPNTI

relative binding affinity (RBA) [5]: 0.7
Structure (SMILES): CCn1c2c(c3cc(O)ccc31)CCc1ccc(O)cc1-2

relative binding affinity (RBA) [5]: 2.3
Structure (SMILES): CCCCn1c2cc(O)ccc2c2ccc3cc(O)ccc3c21

relative binding affinity (RBA) [5]: 13
Structure (SMILES): CCn1c2c(c3cc(O)ccc31)CCc1cc(O)ccc1-2
Activity [6]: 760
Activity [7]: 25840
cell number [18]: 4600
cell number [19]: 28200

relative binding affinity (RBA) [5]: 9.5
Structure (SMILES): CCCCn1c2c(c3ccc(O)cc31)CCc1cc(O)ccc1-2

relative binding affinity (RBA) [5]: 9.7
Structure (SMILES): CCn1c2c(c3ccc(O)cc31)CCc1ccc(O)cc1-2

relative binding affinity (RBA) [5]: 30
Structure (SMILES): CCn1c2c(c3ccc(O)cc31)CCc1cc(O)ccc1-2

relative binding affinity (RBA) [5]: 38
Structure (SMILES): CCCn1c2c(c3ccc(O)cc31)CCc1cc(O)ccc1-2

relative binding affinity (RBA) [5]: 1.9
Structure (SMILES): CCn1c2c(c3cc(O)ccc31)CCc1c(O)cccc1-2

The next lines start with the molecule.

Structure (SMILES): C[C@]12CC[C@@H]3c4ccc(O)cc4CC[C@H]3[C@@H]1CCC2=O
Effect [1]: 48.6
Effect [2]: 46.9
Effect [3]: 42.5
Effect [4]: 46.9

Structure (SMILES): CCn1c2cc(O)ccc2c2ccc3ccc(O)cc3c21
relative binding affinity (RBA) [5]: 3.6

Structure (SMILES): CCn1c2ccc(O)cc2c2ccc3c(O)cccc3c21
relative binding affinity (RBA) [5]: 0.1

Structure (SMILES): CC/C(=C(\c1ccccc1)c1ccc(OCCN(C)C)cc1)c1ccccc1 [TAMOXIFEN]
Activity [6]: 80
Activity [7]: 1850
T/C [8]: 2% and 12%
T/C [9]: 0% and 6%
Change in tumor area [10]: 136%
Effect [11]: 22%
Effect [12]: 7%
Effect [13]: 44%
Effect [14]: 27%
No. of new tumors [15]: 24
No. of tumors [16]: 31
Change in tumor area [17]: -57%
cell number [18]: 2000
cell number [19]: 4800

Structure (SMILES): CCn1c2cc(OC(C)=O)ccc2c2ccc3cc(OC(C)=O)ccc3c21
Effect [20]: 21.6
Effect [21]: 28.5
Effect [22]: 38.7
Effect [23]: 38.5
Effect [24]: 46

Structure (SMILES): CCn1c2c(c3ccc(OC(C)=O)cc31)CCc1cc(OC(C)=O)ccc1-2
Activity [20]: 20.3
Activity [21]: 29.3
Activity [22]: 43.9
Activity [23]: 45.8

Structure (SMILES): CCn1c2ccc(O)cc2c2ccc3ccccc3c21
relative binding affinity (RBA) [5]: < 0.01
